# Only a selection was taken, and hits are over-represented in it overall.
# bCat KO growth – beta-catenin-lacking colon tumor cell growth suppression; hit rate 1.5% among 140,000; viability, % at 10 µM; HCT116 beta-catenin knockout viability, CellTiter-Glo, 60 h; active compounds read low; AID 818;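 active = viability at or under a set limit, the compound median less 4 SD, cut at about 6% in these data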
# HCT116 PTEN-null – PTEN-deleted cell growth suppression. AID 827. hit rate 1.2% among 140,000. viability, % at 10 µM. HCT116 PTEN-null viability, CellTiter-Glo, 60 h; active compounds read low;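 active = viability at or below a set limit, 4 SD under the median of all tested compounds, cut at about 3.7% in these data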;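 also: PTEN knockout HCT116 line with beta catenin targeted HCT116 as companion control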
# Fibroblast inh – blocks proliferation of human lung fibroblasts; viability, % at 10 µM; AID 719; hit rate 1.1% among 85,000; LL 47 human lung fibroblast viability, ATP luminescence; active compounds read low;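 active = viability at or below 50% in the single dose screen; inactive = viability above 50%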;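 also: compound exposure lasted 72 h before the ATP readout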
#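 Signal: luminescent ATP detection, CellTiter-Glo; assay system: LL 47 human lung fibroblasts; input: 1,150 cells/well; incubation: overnight cell rest, 72 h compound treatment at 37 °C; measure: % viability versus median cells-only luminescence; medium: IMEM growth medium with 15% fetal bovine serum; dosing: compound addition at 0.1% DMSO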
# H69AR growth 86K – blocks growth of human H69AR lung tumor cells; H69AR lung tumor viability, ATP luminescence, 72 h; active compounds read low; viability, % at 10 µM; hit rate 6% among 85,000;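 active = viability at or below 40%; inactive = viability above 40%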;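 also: multidrug resistant small cell line overexpressing MRP-1 efflux transporter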
# HUVEC inhibit – inhibitors of human endothelial cell proliferation | HUVEC proliferation, CellTiter-Glo luminescence, 72 h; active compounds read low | viability, % at 10 µM (by protocol) | hit rate 1.1% among 86,000 | AID 648;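 active = viability at or below 30%; inactive = viability above 30%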
# Numbers stand for hits; 0 = inactive; - = no result shown.
SMILES,bCat KO growth,HCT116 PTEN-null,Fibroblast inh,H69AR growth 86K,HUVEC inhibit
O=c1cc2[nH]c3ccccc3c(=O)n2nc1-c1ccccc1,0,0,-,-,-
Cc1ccc2nc3c(cc(C#N)c(=N)n3CC3CCCO3)c(=O)n2c1 (stereo not drawn),-,-,0,0,0
CSC[C@@H]1NC(=S)N(c2ccc(C)cc2)C1=O,0,0,-,-,-
CCCCCc1nc2sc3c(c2c(=O)n1NC(=O)c1ccc([N+](=O)[O-])cc1)CC(C)(C)OC3,0,0,-,-,-
O=C(Nc1ccc(CN2CCOCC2)cc1)c1ccc(-c2cccc(Cl)c2)o1,1.9,0,0,31,0
Cc1cc(C)c2c(=O)n(CC(=O)N3CCC(N4CCCCC4)CC3)sc2n1,1.8,1.9,0,0,0
O=C(CSc1nc2c(c(C(F)(F)F)n1)CCc1ccccc1-2)NCc1ccco1,0,0,0,30,0
O=C(Nc1ccccc1NC(=O)c1ccco1)c1ccco1,0,0,0,0,0
CCc1nc(SCC(=O)Nc2ccc3c(c2)OCCO3)c2oc3ccccc3c2n1,0,0,0,0.9,20
COc1ccccc1-c1nnc(NC(=O)c2ccccc2F)o1,0,0,0,1.9,0
Cc1nc(Nc2nc(CSc3ccc(Cl)cc3)cc(=O)[nH]2)nc2ccccc12,0,0,-,-,-
CCOc1ccc(C(=O)Nc2ccccc2N2CCCC2)cc1,0,0,0,36,0
S=C(Nc1ccccc1)Nc1nc2ccccc2n1CCOc1ccc(Cl)cc1,1.1,0.9,-,-,-
CCN(CC)C(=O)c1cccc2c1C(=O)c1ccccc1-2,0,0,0,0,0
CC1CCCCN1S(=O)(=O)c1ccc(C(=O)Nc2nnc(-c3ccccc3Cl)o2)cc1 (stereo not drawn),0,0,0,0,3.7
C=CCNC(=S)N/N=C(\C)c1ccccn1,0,0,9.2,20,19
O=C(/C=C/c1ccc(N2CCCCC2)c([N+](=O)[O-])c1)c1ccc(S(=O)(=O)N2CCCC2)cc1,0.9,0.7,-,-,-
Brc1ccc(C2=Nn3c(nnc3-c3n[nH]c4c3CCC4)SC2)cc1,0,0,41,20,0
CC(=O)C1=C(c2ccccc2)OC(N)=C(C#N)C1c1ccccc1C (stereo not drawn),0,0,-,-,-
N=C1/C(=C/c2cccn2Cc2ccc(Cl)cc2)C(=O)N=C2SC=CN12,0,0,-,-,-
O=C(NNc1ccc(Cl)nn1)c1ccc(Cl)cc1,0,0,-,-,-
Cc1c(O)c2c(=O)n(-c3ccccc3)c(-c3ccccc3)cc2oc1=O,0,0,-,-,-
Cc1cccc2sc(NNC(=O)c3ccc(S(=O)(=O)N4CCc5ccccc5C4)cc3)nc12,3.7,0,-,-,-
CC1Cc2ccccc2N1C(=O)CSc1nnc(Cc2ccccc2)n1CCc1ccccc1 (stereo not drawn),0,0,-,-,-
Cc1cc2ncn(/N=C/c3ccc([N+](=O)[O-])s3)c2cc1C,1.5,1.2,-,-,-
SMILES,bCat KO growth,HCT116 PTEN-null,Fibroblast inh,H69AR growth 86K,HUVEC inhibit
Cc1cc(-c2csc(N)n2)c(C)n1CCC(C)C,0,0,0,0,0
Cc1cc(Cl)c(S(=O)(=O)N2CCN(c3ccc(F)cc3)CC2)cc1OCC(=O)NC1CCCCC1,0,0,0,36,0
C#CCN(C(=O)Nc1ccccc1)c1ccccc1,0,0,-,-,-
CCOC(=O)C1C(c2ccc(O)c(OC)c2)NC(=S)NC1(O)C(F)(F)F (stereo not drawn),0,0,-,-,-
O=C(NC1CCCCC1)C(c1ccccc1)N(Cc1ccc2c(c1)OCO2)C(=O)c1cnsn1 (stereo not drawn),0,0,0,38,0
O=C(c1ccco1)N1CCN(CC(O)COc2ccc3oc4ccccc4c3c2)CC1 (stereo not drawn),0,0,0,0,0
CCn1ncc(C2=NOC(C(=O)Nc3cc(OC)c(Cl)cc3OC)C2)c1C (stereo not drawn),0,0,0,39,0
CCCOC(=O)c1ccc(Oc2cn[nH]c2-c2ccc(OC)cc2O)cc1,0,0,0,0,8.5
CCCn1c(=S)[nH]c2cc(OC)c(OC)cc2c1=O,0,0,0,35,0
Cc1nc2ncnn2c(N2CCN(c3cccc(C(F)(F)F)c3)CC2)c1C,0,0,0,33,0
CCOCC(=O)Nc1ccc(S(=O)(=O)NCCc2ccccc2)cc1,0,0,0,15.0,0
COc1cccc(/C=N/Nc2snc(SC)c2C#N)c1O,0,0,0,20,0
COc1ccc(/C=N/Nc2nnc(-c3ccccc3)c(=O)[nH]2)cc1,4.5,2.9,-,-,-

# Source: PubChem
